Each structure is given as a SMILES string. Calls of active or inactive are those of the source. The rule behind the calls is not given here.

Assay [1] has as its system Mus musculus. Description: Analgesic activity in Swiss albino mouse model assessed as reduction of acetic acid-induced writhes at 3 mg/kg, po administered 30 mins prior to acetic acid challenge measured after 5 mins for 10 mins relative to vehicle-treated control. The assay is classed as functional. Further details: scale not given: the % may be the effect or the level left. A digest of the protocol: (§1)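 Male Swiss albino mice (23–25 g), standard diet and water ad libitum, 23 °C, 12 h light/dark cycle. Oral dosing (1–40 mg/kg range), with carboxymethylcellulose (CMC) as vehicle, 30 min before ip injection of 0.6% acetic acid (10 mL/kg). Stretching movements counted for 10 min, beginning 5 min after acetic acid. Results given as writhe count and % reduction versus vehicle-treated mice.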

Assay [2] concerns the target T1, Prostaglandin G/H synthase 2 (Homo sapiens) (UniProt P35354).
T1 sequence (whole entry): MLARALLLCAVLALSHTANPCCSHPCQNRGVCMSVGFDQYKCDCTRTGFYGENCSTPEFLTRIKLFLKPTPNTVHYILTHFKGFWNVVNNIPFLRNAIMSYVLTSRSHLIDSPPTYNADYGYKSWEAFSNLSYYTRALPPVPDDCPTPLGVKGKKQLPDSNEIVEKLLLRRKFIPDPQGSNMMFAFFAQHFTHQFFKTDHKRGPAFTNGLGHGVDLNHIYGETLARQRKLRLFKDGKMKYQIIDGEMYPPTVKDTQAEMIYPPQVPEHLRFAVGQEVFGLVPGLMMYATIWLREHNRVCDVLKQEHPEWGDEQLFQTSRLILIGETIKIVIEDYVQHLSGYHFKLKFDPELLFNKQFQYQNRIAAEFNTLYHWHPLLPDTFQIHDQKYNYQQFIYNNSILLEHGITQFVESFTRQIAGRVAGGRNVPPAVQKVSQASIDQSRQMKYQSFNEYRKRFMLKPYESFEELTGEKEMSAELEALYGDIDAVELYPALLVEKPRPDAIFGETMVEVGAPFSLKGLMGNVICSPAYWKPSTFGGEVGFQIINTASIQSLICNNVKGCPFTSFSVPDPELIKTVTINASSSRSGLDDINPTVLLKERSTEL
Particulars: at 10 µM.

For assay [3], the system named is Mus musculus. Description: Analgesic activity in Swiss albino mouse model assessed as reduction of acetic acid-induced writhes at 10 mg/kg, po administered 30 mins prior to acetic acid challenge measured after 5 mins for 10 mins relative to vehicle-treated control. The class given is functional. The arrangement: scale not given: the % may be the effect or the level left. The essentials:
as §1

Assay [4] concerns Mus musculus. Put plainly: Analgesic activity in Swiss albino mouse model assessed as reduction of acetic acid-induced writhes at 30 mg/kg, po administered 30 mins prior to acetic acid challenge measured after 5 mins for 10 mins relative to vehicle-treated control. Further details: scale not given: the % may be the effect or the level left. The assay is classed as functional. A digest of the protocol:
as §1

The target in assay [5] is T2, Prostaglandin G/H synthase 2 (Homo sapiens, UniProt P35354).
T2 sequence (P35354 whole entry): T1 sequence (whole entry)
Description: Inhibition of human recombinant COX2 using […] as substrate after 10 mins by EIA.

Assay [6] addresses T3, Prostaglandin G/H synthase 1 (Ovis aries) (UniProt P05979).
T3 sequence (whole entry): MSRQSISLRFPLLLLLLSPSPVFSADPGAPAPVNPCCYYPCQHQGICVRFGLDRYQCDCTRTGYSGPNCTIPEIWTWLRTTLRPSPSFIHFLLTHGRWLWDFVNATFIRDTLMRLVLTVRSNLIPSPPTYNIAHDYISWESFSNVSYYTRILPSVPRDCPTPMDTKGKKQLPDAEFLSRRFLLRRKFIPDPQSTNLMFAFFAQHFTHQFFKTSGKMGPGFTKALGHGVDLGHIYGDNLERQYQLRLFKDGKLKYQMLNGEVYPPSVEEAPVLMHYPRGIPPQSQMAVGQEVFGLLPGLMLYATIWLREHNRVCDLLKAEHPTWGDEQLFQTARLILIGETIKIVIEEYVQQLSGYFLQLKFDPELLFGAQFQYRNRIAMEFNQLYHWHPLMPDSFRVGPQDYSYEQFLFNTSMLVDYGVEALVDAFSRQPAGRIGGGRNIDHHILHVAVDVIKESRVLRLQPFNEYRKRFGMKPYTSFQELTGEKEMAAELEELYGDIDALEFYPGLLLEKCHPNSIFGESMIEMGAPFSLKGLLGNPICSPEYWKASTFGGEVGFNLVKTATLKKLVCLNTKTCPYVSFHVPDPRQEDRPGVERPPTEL
Particulars: at 10 µM.

The subject of assay [7] is Mus musculus. Put plainly: Analgesic activity in po dosed Swiss albino mouse model assessed as reduction of acetic acid-induced writhes administered 30 mins prior to acetic acid challenge measured after 5 mins for 10 mins relative to vehicle-treated control. The class given is functional, organism-based. The essentials: as §1
The test system of assay [8] is Mus musculus. Put plainly: Analgesic activity in Swiss albino mouse model assessed as reduction of acetic acid-induced writhes at 40 mg/kg, po administered 30 mins prior to acetic acid challenge measured after 5 mins for 10 mins relative to vehicle-treated control. The class given is functional. The arrangement: scale not given: the % may be the effect or the level left. A digest of the protocol:
as §1

Assay [9] concerns Mus musculus. Put plainly: Analgesic activity in Swiss albino mouse model assessed as reduction of acetic acid-induced writhes at 20 mg/kg, po administered 30 mins prior to acetic acid challenge measured after 5 mins for 10 mins relative to vehicle-treated control. The class given is functional. The arrangement: scale not given: the % may be the effect or the level left. A digest of the protocol: as §1

As a reminder, the inhibition is the share of the control response that was lost under treatment. In the case of `CCCNC(=O)Cc1cc(-c2ccc(S(N)(=O)=O)cc2)n(-c2ccc(F)cc2)c1C`, the Activity was 3.9% in the assay with Mus musculus [1], 8.3% with Mus musculus [3] and 39.1% in the assay on Mus musculus [4]. For the same compound, the inhibition in assay [2] amounted to 62%.
Turning to `CCCNC(=O)Cc1cc(-c2ccc(S(C)(=O)=O)cc2)n(-c2cccc(F)c2)c1C`, in [2], the inhibition amounted to 43%. The Activity in the assay with Mus musculus [3] is 12.2%; with Mus musculus [4] it was 9.9%.
One may read the IC50 as the concentration that gives 50% inhibition. Turning to `CCOC(=O)Cc1cc(-c2ccc(S(N)(=O)=O)cc2)n(-c2cccc(F)c2)c1C`, the IC50 in assay [5] came out at 0.92 µM. The inhibition result in [6] was “inactive”. The same compound displayed an inhibition in [2] of 89%. The Activity in the assay on Mus musculus [3] was determined as 26%; with Mus musculus [4], 33.5%.
`CCOC(=O)Cc1cc(-c2ccc(S(N)(=O)=O)cc2)n(-c2ccc(F)cc2)c1C`: the 50% inhibitory concentration (IC50) in assay [5] was 1.07 µM. Besides, the inhibition result in assay [6] was “inactive”. The compound also registered an inhibition in assay [2] of 82%. Further, the Activity result is “Dose-dependent effect” with Mus musculus [7], 10.4% with Mus musculus [3], 62.3% with Mus musculus [8] and 24.8% in the assay with Mus musculus [9].
Regarding `Cc1c(CC(=O)NC(C)C)cc(-c2ccc(S(N)(=O)=O)cc2)n1-c1ccc(F)cc1`, the Activity in the assay with Mus musculus [1] is 16.1%; in the assay on Mus musculus [3] it was 36.5%; in the assay on Mus musculus [4] it was 43.7%. For the same compound, the inhibition in assay [2] came to 48%.
For the compound `Cc1c(CC(=O)NC(C)C)cc(-c2ccc(S(C)(=O)=O)cc2)n1-c1cccc(F)c1`, in assay [5], the IC50 was determined as 7 µM. The compound further came in with an inhibition in [2] of 74%. Further, the Activity is recorded as 3.6% in the assay on Mus musculus [3] and 25.3% in the assay on Mus musculus [4].
As for `Cc1c(CC(=O)NC(C)C)cc(-c2ccc(S(N)(=O)=O)cc2)n1-c1cccc(F)c1`, the Activity in the assay on Mus musculus [1] stood at 11.5%; in the assay on Mus musculus [3] it was 29.3%; in the assay with Mus musculus [4] it was 31.6%. This compound came in with an inhibition in assay [2] of 49%.
In the case of `CCCNC(=O)Cc1cc(-c2ccc(S(N)(=O)=O)cc2)n(-c2cccc(F)c2)c1C`, the IC50 in [5] is 5.78 µM. Moreover, in assay [6], the inhibition entry is “inactive”. Moreover, in [2], the inhibition was found to be 96%. For the same compound, the Activity in the assay with Mus musculus [4] is reported as 12.2%.
`Cc1c(CC(=O)O)cc(-c2ccc(S(N)(=O)=O)cc2)n1-c1ccc(F)cc1`: the inhibition in assay [2] was 65%. In addition, the Activity in the assay with Mus musculus [3] was found to be 16.9%; with Mus musculus [8], 49.1%; with Mus musculus [9], 33.1%.
`Cc1c(CC(=O)NC(C)C)cc(-c2ccc(S(C)(=O)=O)cc2)n1-c1ccc(F)cc1`: in [5], the IC50 was 4.91 µM. Besides, the inhibition in assay [6] is 36%; in assay [2] it was 95%. Moreover, the Activity in the assay with Mus musculus [3] is given as 12.2%; with Mus musculus [4], 48.7%.
`Cc1c(CC(=O)O)cc(-c2ccc(S(N)(=O)=O)cc2)n1-c1cccc(F)c1`: the inhibition in assay [2] was 65%. Further, in the assay on Mus musculus [3], the Activity is 9.5%.
As to `CCCNC(=O)Cc1cc(-c2ccc(S(C)(=O)=O)cc2)n(-c2ccc(F)cc2)c1C`, the Activity in the assay with Mus musculus [1] amounted to 10.2%; in the assay with Mus musculus [3], 29.9%. For the same compound, in [2], the inhibition is 65%.
For `Cc1ccc(-c2cc(C(F)(F)F)nn2-c2ccc(S(N)(=O)=O)cc2)cc1` [CELECOXIB], the Activity in the assay on Mus musculus [3] came to 57.4%.

The record behind these values is ChEMBL document CHEMBL3400072, “Synthesis, biological evaluation and docking analysis of a new series of methylsulfonyl and sulfamoyl acetamides and ethyl acetates as potent COX-2 inhibitors” (Bioorg Med Chem, 2015).
